# How the values were obtained:
# [1] = Ionization constant, pKa of the compound in KCl at pH 1.8 by potentiometric titration method; type: physicochemical
# Method in brief: (§1)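 Potentiometric titration of about 1 mM aqueous compound, ionic strength 0.15 M KCl. Solution acidified to pH 1.8 with 0.5 N HCl, then titrated with standardized 0.5 N KOH to pH 12.2 at 25 °C under argon. pKa taken as mean of four titrations.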
# [2] = Displacement of [3H]muscimol from GABAA receptor in Sprague-Dawley rat brain synaptic membranes after 60 mins by Topcount scintillation counting method
# Method in brief: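 Synaptic membranes from male SPRD rat cortex and central hemispheres, washed four times (50 mM Tris-HCl pH 7.4, 48,000g, 4 °C). Membranes (70–80 µg protein) incubated with [3H]muscimol (5 nM final) and graded compound concentrations, 60 min, 0 °C. GF/C filtration, scintillation counting. Non-specific binding with 1.0 mM GABA. Triplicates, ≥3 experiments. IC50 converted to Ki (modified Cheng–Prusoff); mean pKi ± SEM.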
# [3] = Ionization constant, pKa of the compound; type: physicochemical; method in brief: as §1
# [4] = Ionization constant, pKa of the compound in methanol by diode array detection method; type: physicochemical
Structure (SMILES),pKa [1],Ki [2] [µM],pKi [2],pKa [3],pKa [4]
NCCc1nsnc1O,4.54,75,4.13,,
Oc1cn(C2CCNCC2)nn1,6.51,55,4.26,,
Oc1nn(C2CCNCC2)nc1CCC(c1ccccc1)c1ccccc1,,> 100,,,
Oc1nn(C2CCNCC2)nc1Cc1ccc2ccccc2c1,,3.3,5.49,,
Cn1nc(O)c(CCN)n1,5.92,> 100,,,
Oc1nnn(C2CCNCC2)c1CCC(c1ccccc1)c1ccccc1,,1.6,5.8,,
On1cc(C2CCNCC2)cn1,,10,,5.4,
Oc1nnn(C2CCNCC2)c1Cc1ccc2ccccc2c1,,2.4,5.62,,
Oc1cnn(C2CCNCC2)n1,6.36,> 100,,,
Oc1cc(C2CCNCC2)[nH]n1,,> 100,,,6.7
